Measured values reported in ChEMBL document CHEMBL4033788, “Novel Ligustrazine-Based Analogs of Piperlongumine Potently Suppress Proliferation and Metastasis of Colorectal Cancer Cells in Vitro and in Vivo” (J Med Chem, 2018).
Values after ≈ are worked out from the molar mass of the structure shown.

Experiments:
K562 [1] = test: Antiproliferative activity against human K562 cells after 72 hrs by MTT assay; format: functional, cell-based; conditions: K562, 72 h
Summary of the method: (§1)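 Cells grown in RPMI 1640 with 10% FBS in 96-well plates overnight, then exposed to test agents in triplicate for 72 h. MTT (5 mg/mL stock) added for the last 4 h, formazan dissolved in DMSO, absorbance read at 570 nm. Inhibition = (1 − OD treated/OD control) × 100%.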

A549 [2] = test: Antiproliferative activity against human A549 cells after 72 hrs by MTT assay; format: functional, cell-based; conditions: A549, 72 h
[3] = Solubility of compound in phosphate buffer at pH 7.4 after 8 hrs by HPLC analysis; format: physicochemical
Summary of the method: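 Compound was shaken in 50 mM phosphate buffer (pH 7.4) at 20 °C, centrifuged, and the supernatant analysed by HPLC. Conditions were a C18 column, acetonitrile–water 60/40 (v/v) at 1.0 mL/min, with detection at 254 nm. Run in triplicate.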

[4] = Aqueous solubility of compound by HPLC analysis; format: physicochemical; conditions: water
Summary of the method: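 Compound shaken in pure water or 50 mM phosphate buffer pH 7.4 at 20 °C, then centrifuged. Supernatant assayed by C18 HPLC (acetonitrile–water 60/40, 1.0 mL/min, 254 nm). Triplicate.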

U-87 MG [5] = test: Antiproliferative activity against human U87MG cells after 72 hrs by MTT assay; format: functional, cell-based, U-87MG ATCC; summary of the method: as §1
HCT-116 [6] = test: Antiproliferative activity against human HCT116 cells after 72 hrs by MTT assay; format: functional, cell-based; conditions: HCT-116, 72 h; summary of the method: as §1
[7] = Drug level in DMSO treated with (E)-3-Chloro-1-(3-(3,5,6-trimethylpyrazin-2-yl)acryloyl)-5,6-dihydropyridin-2(1H)-one at 5 mg up to 8 hrs in presence of methyl thioglycolate by 1H NMR analysis
A549 [8] = test: Antiproliferative activity against human A549 cells after 72 hrs in presence of piperlongumine by MTT assay; format: functional, cell-based; conditions: A549, 72 h; summary of the method: as §1
K562 [9] = test: Antiproliferative activity against human K562 cells after 72 hrs in presence of piperlongumine by MTT assay; format: functional, cell-based; conditions: K562, 72 h; summary of the method: as §1
HCT-116 [10] = test: Antiproliferative activity against human HCT116 cells after 72 hrs in presence of piperlongumine by MTT assay; format: functional, cell-based; conditions: HCT-116, 72 h; summary of the method: as §1
U-87 MG [11] = test: Antiproliferative activity against human U87MG cells after 72 hrs in presence of piperlongumine by MTT assay; format: functional, cell-based, U-87MG ATCC; summary of the method: as §1

Row | SMILES | IC50 (K562 [1]) [µM] | IC50 (A549 [2]) [µM] | solubility at 8 h [3] [µg/mL] | solubility [4] [µg/mL] | IC50 (U-87 MG [5]) [µM] | IC50 (HCT-116 [6]) [µM] | IC50 (A549 [8]) [µM] | IC50 (K562 [9]) [µM] | IC50 (HCT-116 [10]) [µM] | IC50 (U-87 MG [11]) [µM] | Drug metabolism [7]
1 | Cc1nc(C)c(/C=C/C(=O)N2CCC=C(Br)C2=O)nc1C | 0.48 | 2.48 | 67.3 (≈ 192 µM) | 20.2 (≈ 57.6 µM) | 4.28 | 0.46 |  |  |  |  | 
2 | COC(=O)CSC1CCN(C(=O)/C=C/c2nc(C)c(C)nc2C)C(=O)C1Cl (configuration not stated) |  |  |  |  |  |  |  |  |  |  | Metabolite detected
3 | Cc1nc(C)c(C)nc1C [LIGUSTRAZINE] |  |  |  |  |  |  | 15.2 | 5.09 | 8.17 | 16.1 | 
4 | Cc1nc(C)c(/C=C/C(=O)N2CCCCC2=O)nc1C | > 50 | > 50 |  |  | > 50 | > 50 |  |  |  |  | 

The next lines start with results.

Row | IC50 (K562 [1]) [µM] | IC50 (A549 [2]) [µM] | solubility at 8 h [3] [µg/mL] | solubility [4] [µg/mL] | IC50 (U-87 MG [5]) [µM] | IC50 (HCT-116 [6]) [µM] | IC50 (A549 [8]) [µM] | IC50 (K562 [9]) [µM] | IC50 (HCT-116 [10]) [µM] | IC50 (U-87 MG [11]) [µM] | SMILES | Drug metabolism [7]
5 | 0.64 | 3.19 | 49.9 (≈ 125 µM) | 14.5 (≈ 36.5 µM) | 7.26 | 0.76 |  |  |  |  | Cc1nc(C)c(/C=C/C(=O)N2CCC=C(I)C2=O)nc1C | 
6 | 1.13 | 4.86 | 328 (≈ 1210 µM) | 42.6 (≈ 157 µM) | 8.73 | 1.67 |  |  |  |  | Cc1nc(C)c(/C=C/C(=O)N2CCC=CC2=O)nc1C | 
